This is an account of results in ChEMBL document CHEMBL4152221, “Synthesis and structure-activity relationship of furoquinolinediones as inhibitors of Tyrosyl-DNA phosphodiesterase 2 (TDP2)” (Eur J Med Chem, 2018).

Calls of active or inactive are those of the source. How the calls were made is not given here.

Assay [1] has as its target T1, Tyrosyl-DNA phosphodiesterase 2 (Homo sapiens, UniProt O95551).
T1 sequence (O95551 whole entry): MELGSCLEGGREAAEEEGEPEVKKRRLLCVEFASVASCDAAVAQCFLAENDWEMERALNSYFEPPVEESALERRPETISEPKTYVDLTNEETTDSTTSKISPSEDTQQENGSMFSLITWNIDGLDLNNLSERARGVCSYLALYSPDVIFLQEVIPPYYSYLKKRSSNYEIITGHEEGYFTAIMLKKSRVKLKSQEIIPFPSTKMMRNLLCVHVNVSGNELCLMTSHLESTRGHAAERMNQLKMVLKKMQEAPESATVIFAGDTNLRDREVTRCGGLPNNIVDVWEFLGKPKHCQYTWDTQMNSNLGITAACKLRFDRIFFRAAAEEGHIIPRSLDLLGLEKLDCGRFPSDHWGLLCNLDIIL
The assay can be described thus: Inhibition of recombinant human TDP2 using TY18 (alpha-[32P]-cordycepin-3'-labeled) as substrate after 15 mins by PAGE analysis. In a few lines:
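32P-cordycepin-3'-labeled TY18 substrate at 1 nM with 25 pM recombinant human TDP2, 15 min at room temperature. Buffer: 50 mM Tris-HCl pH 7.5, 80 mM KCl, 5 mM MgCl2, 0.1 mM EDTA, 1 mM DTT, 40 μg/mL BSA, 0.01% Tween 20. Six or eight three-fold dilutions up to 111 μM. Gel densitometry; IC50 is mean ± SD of ≥3 independent experiments. Positive control: SV-163.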

Assay [2] addresses Tyrosyl-DNA phosphodiesterase 1 (Homo sapiens, UniProt Q9NUW8). The experiment in a line: Inhibition of recombinant TDP1 (unknown origin) at 111 uM using 5'-[32P]-labeled N14Y as substrate after 15 mins by PAGE analysis. In a few lines: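 5'-32P-labeled N14Y (3'-phosphotyrosyl single-stranded oligo) at 1 nM with 10 pM recombinant TDP1, 15 min at room temperature. Three-fold dilutions up to 111 μM. Gels scanned and quantified by densitometry. Positive control: AM-8-3.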

The target in assay [3] is T1, Tyrosyl-DNA phosphodiesterase 2. The assay can be described thus: Inhibition of human TDP2 expressed in TDP2 deficient chicken DT40 whole cell extracts using TY19 DNA as substrate after 15 mins by PAGE analysis. In a few lines:
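Extract from 1×10^7 TDP2-knockout DT40 cells complemented with human TDP2, lysed 15 min on ice, spun at 12000 g for 10 min, stored at -80 °C. TY19 substrate at 1 nM with 5 μg/mL extract, ±inhibitor, 15 min at room temperature in LMP2 buffer. Gel densitometry. IC50 is mean ± SD of ≥3 independent experiments.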

Chain of Tyrosyl-DNA phosphodiesterase 1 (Q9NUW8 whole entry): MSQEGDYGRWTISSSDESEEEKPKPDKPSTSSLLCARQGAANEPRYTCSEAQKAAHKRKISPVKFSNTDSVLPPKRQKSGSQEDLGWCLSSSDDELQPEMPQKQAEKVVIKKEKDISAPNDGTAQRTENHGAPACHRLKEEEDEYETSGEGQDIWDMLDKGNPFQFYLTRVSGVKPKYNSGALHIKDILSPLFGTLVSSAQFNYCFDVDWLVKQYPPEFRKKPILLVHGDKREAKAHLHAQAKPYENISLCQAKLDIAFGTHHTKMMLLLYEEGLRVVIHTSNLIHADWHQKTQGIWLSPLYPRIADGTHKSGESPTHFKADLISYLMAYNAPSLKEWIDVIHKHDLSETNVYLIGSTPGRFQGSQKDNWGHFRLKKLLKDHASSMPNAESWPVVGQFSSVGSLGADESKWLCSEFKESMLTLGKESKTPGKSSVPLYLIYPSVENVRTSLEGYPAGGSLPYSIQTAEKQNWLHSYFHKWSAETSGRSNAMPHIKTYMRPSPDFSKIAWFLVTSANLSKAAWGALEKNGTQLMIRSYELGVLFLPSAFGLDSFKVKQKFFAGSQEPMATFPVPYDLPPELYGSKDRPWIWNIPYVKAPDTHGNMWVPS

As usually defined, the IC50 is the concentration that gives 50% inhibition. Take `COP(=O)(CCOC(=O)c1c(C)oc2c1C(=O)c1ncccc1C2=O)OC`: the figures for the concentration for half-maximal inhibition (IC50) in assay [1] and in assay [3] were 9 µM and 17 µM, respectively. The inhibition result in assay [2] was “inactive”.
`CCNC(=O)c1c(C)oc2c1C(=O)c1cccnc1C2=O`: the IC50 in assay [1] is greater than 111 µM. In addition, in assay [2], the inhibition entry was “inactive”.
The matching figures for `Cc1oc2c(c1-c1nc3ccccc3o1)C(=O)c1ncccc1C2=O`: greater than 111 µM and “inactive”.
As for `Cc1oc2c(c1C(=O)Oc1cccc(-c3cn(CCCO)nn3)c1)C(=O)c1ncccc1C2=O`, the concentration for half-maximal inhibition (IC50) in assay [1] stood at 8.1 µM; in assay [3] it was 8.3 µM. Also, in assay [2], the inhibition result was “inactive”.
`Cc1cnc2c(c1)C(=O)c1occ(C)c1C2=O`: the IC50 in assay [1] was greater than 111 µM. Moreover, the inhibition result in assay [2] was “inactive”.
Take `Cc1oc2c(c1C(=O)Oc1ccccc1C#N)C(=O)c1ncccc1C2=O`: the IC50 in assay [1] and in assay [3] was greater than 111 µM throughout. Further, the inhibition result in assay [2] is “inactive”.
With `Cc1oc2c(c1C(=O)Oc1ccc(OCCCN3CCOCC3)cc1)C(=O)c1ncccc1C2=O`, in assay [1], the IC50 is 51 µM. In addition, in assay [2], the inhibition result is “inactive”.
The matching figures for `CC(=O)c1c(C)oc2c1C(=O)c1cccnc1C2=O`: greater than 111 µM and “inactive”.
For the compound `Cc1oc2c(c1C(=O)OCCC#N)C(=O)c1ncccc1C2=O`, the IC50 in assay [1] came to 14 µM; in assay [3] it was 13 µM. In addition, in assay [2], the inhibition result is “inactive”.
The matching figures for `Cc1oc2c(c1C(=O)Oc1ccccc1O)C(=O)c1cccnc1C2=O`: 29 µM, 39 µM and “inactive”.
For `Cc1oc2c(c1C(=O)Oc1ccc3c(c1)OCO3)C(=O)c1ncccc1C2=O`, the IC50 in assay [1] and in assay [3] was greater than 111 µM throughout. Moreover, the inhibition result in assay [2] is “inactive”.
For `CCNC(=O)c1c(C)oc2c1C(=O)c1ncccc1C2=O`, the IC50 in assay [1] was greater than 111 µM. In addition, the inhibition result in assay [2] was “inactive”.
The matching figures for `CCOC(=O)c1n[nH]c2c1C(=O)c1ncccc1C2=O`: greater than 111 µM and “inactive”.
`COC(=O)[C@H](Cc1ccc(OC(=O)c2c(C)oc3c2C(=O)c2ncccc2C3=O)cc1)NC(C)=O`: the IC50 in assay [1] was determined as 23 µM; in assay [3], 17 µM. Further, the inhibition result in assay [2] was “inactive”.
On to `Cc1oc2c(c1C(=O)OCC(=O)O)C(=O)c1ncccc1C2=O`, for which the IC50 in assay [1] came to 51 µM; in assay [3] it was 37 µM. In addition, in assay [2], the inhibition result was “inactive”.
The matching figures for `CC(=O)N1CCN(c2ccc(OC(=O)c3c(C)oc4c3C(=O)c3ncccc3C4=O)cc2)CC1`: 37 µM, 34 µM and “inactive”.
The matching figures for `Cc1oc2c(c1C(=O)Oc1cccc(C#N)c1)C(=O)c1ncccc1C2=O`: 12 µM, 10 µM and “inactive”.
The matching figures for `COC(=O)c1c(C)oc2c1C(=O)c1ncccc1C2=O`: 26 µM, 12 µM and “inactive”.
On to `COP(=O)(OC)Oc1ccc(OC(=O)c2c(C)oc3c2C(=O)c2ncccc2C3=O)cc1`, for which the IC50 in assay [1] is 31 µM. Further, the inhibition result in assay [2] is “inactive”.
The matching figures for `Cc1oc2c(c1C(=O)Nc1cccc(Cl)c1)C(=O)c1ncccc1C2=O`: greater than 111 µM and “inactive”.
For the compound `C=CC(=O)Nc1cccc(OC(=O)c2c(C)oc3c2C(=O)c2ncccc2C3=O)c1`, the IC50 in assay [1] is 71 µM. Besides, the inhibition result in assay [2] was “inactive”.
Turning to `Cc1oc2c(c1C(=O)Oc1ccc(Br)cc1)C(=O)c1ncccc1C2=O`, the IC50 in assay [1] worked out at 35 µM; in assay [3], 12 µM. Moreover, in assay [2], the inhibition entry was “inactive”.
With `Cc1oc2c(c1C(=O)OCCc1ccccc1)C(=O)c1ncccc1C2=O`, the results for the IC50 in assay [1] and in assay [3] were 53 µM and 24 µM, respectively. In addition, the inhibition entry in assay [2] is “inactive”.
For `Cc1oc2c(c1C(=O)Oc1ccc3ccccc3c1)C(=O)c1ncccc1C2=O`, in assay [1], the IC50 is greater than 111 µM. The inhibition result in assay [2] is “inactive”.
The matching figures for `Cc1oc2c(c1C(=O)Nc1ccccc1)C(=O)c1ncccc1C2=O`: greater than 111 µM and “inactive”.
Regarding `Cc1oc2c(c1C(=O)Oc1cccc(-c3cn(CCC(=O)O)nn3)c1)C(=O)c1ncccc1C2=O` [listing 1 of 3 here], in assay [2], the inhibition result is “inactive”.
Consider `Cc1oc2c(c1C(=O)Oc1ccc(N)cc1)C(=O)c1ncccc1C2=O`, for which the IC50 in assay [1] was determined as 19 µM. Further, in assay [2], the inhibition result is “inactive”.
`Cc1oc2c(c1C(=O)Oc1cccc(-c3cn(CCC(=O)O)nn3)c1)C(=O)c1ncccc1C2=O` [listing 2 of 3 here]: the results for the IC50 in assay [1] and in assay [3] were 22 µM and 13 µM, respectively.
With `Cc1oc2c(c1C(=O)OCC(F)(F)F)C(=O)c1ncccc1C2=O`, the IC50 in assay [1] is 28 µM; in assay [3] it was 24 µM. The inhibition result in assay [2] was “inactive”.
The matching figures for `Cc1oc2c(c1C(=O)Oc1cccc(N)c1)C(=O)c1ncccc1C2=O`: 16 µM, 12 µM and “inactive”.
As for `Cc1oc2c(c1C(=O)Nc1cccc(Cl)c1)C(=O)c1cccnc1C2=O`, the IC50 in assay [1] was greater than 111 µM. In assay [2], the inhibition entry was “inactive”.
As to `Cc1oc2c(c1C(=O)OCCC[n+]1ccc(N(C)C)cc1)C(=O)c1ncccc1C2=O`, the IC50 was determined as 43 µM in assay [1] and 38 µM in assay [3]. The inhibition result in assay [2] is “inactive”.
The matching figures for `Cc1oc2c(c1C(=O)OC[C@H](O)CO)C(=O)c1ncccc1C2=O`: 50 µM, 15 µM and “inactive”.
Turning to `C#CCCOC(=O)c1c(C)oc2c1C(=O)c1ncccc1C2=O`, the values for the IC50 in assay [1] and in assay [3] were 22 µM and 15 µM, respectively. Besides, the inhibition result in assay [2] was “inactive”.
Regarding `Cc1oc2c(c1C(=O)Oc1cccc(NC(=O)OC(C)(C)C)c1)C(=O)c1ncccc1C2=O`, the IC50 in assay [1] amounted to 31 µM. For the same compound, the inhibition entry in assay [2] was “inactive”.
In the case of `Cc1oc2c(c1C(=O)Oc1cccc(-c3cn(CCC(=O)O)nn3)c1)C(=O)c1ncccc1C2=O` [listing 3 of 3 here], the IC50 is 50 µM in assay [1] and 28 µM in assay [3].
Turning to `CCOC(=O)c1n[nH]c2c1C(=O)c1cccnc1C2=O`, in assay [1], the IC50 is greater than 111 µM. Also, in assay [2], the inhibition result was “inactive”.
For `Cc1oc2c(c1C(=O)OCCCCO)C(=O)c1ncccc1C2=O`, the IC50 in assay [1] came out at 26 µM; in assay [3] it was 12 µM. For the same compound, in assay [2], the inhibition entry is “inactive”.
The matching figures for `Cc1oc2c(c1C(=O)Oc1ccc(S(C)(=O)=O)cc1)C(=O)c1ncccc1C2=O`: 14 µM, 16 µM and “inactive”.
Turning to `C=CC(=O)Nc1ccc(OC(=O)c2c(C)oc3c2C(=O)c2ncccc2C3=O)cc1`, the IC50 in assay [1] amounted to 68 µM. In assay [2], the inhibition result was “inactive”.
`Cc1oc2c(c1C(=O)Oc1cccc(Cl)c1)C(=O)c1ncccc1C2=O`: the IC50 in assay [1] amounted to 14 µM; in assay [3], 11 µM. The inhibition entry in assay [2] was “inactive”.
`CCOC(=O)c1c(C)[nH]c2c1C(=O)c1cccnc1C2=O`: the IC50 in assay [1] was greater than 111 µM. Further, the inhibition result in assay [2] was “inactive”.
For `Cc1oc2c(c1C(=O)Oc1ccc(NC(=O)OC(C)(C)C)cc1)C(=O)c1ncccc1C2=O`, the IC50 in assay [1] was 88 µM. In assay [2], the inhibition result was “inactive”.
In the case of `COc1ccc(NC(=O)c2c(C)oc3c2C(=O)c2ncccc2C3=O)cc1`, in assay [1], the IC50 is greater than 111 µM. In assay [2], the inhibition result is “inactive”.
The matching figures for `Cc1oc2c(c1C(=O)Oc1ccccc1NC(=O)OC(C)(C)C)C(=O)c1ncccc1C2=O`: 36 µM and “inactive”.
The matching figures for `COP(=O)(OC)c1c(C)oc2c1C(=O)c1ncccc1C2=O`: greater than 111 µM and “inactive”.
For `Cc1oc2c(c1C(=O)Oc1ccc(C(=O)c3ccccc3)cc1)C(=O)c1ncccc1C2=O`, the IC50 in assay [1] was greater than 111 µM. Moreover, the inhibition entry in assay [2] was “inactive”.
For `CCOC(=O)c1c2c(n(C)c1C)C(=O)c1ncccc1C2=O`, the IC50 in assay [1] is greater than 111 µM. Moreover, the inhibition result in assay [2] was “inactive”.
The matching figures for `COP(=O)(OC)c1c(C)oc2c1C(=O)c1cccnc1C2=O`: 99 µM and “inactive”.
Consider `Cc1oc2c(c1C(=O)Nc1ccccc1O)C(=O)c1ncccc1C2=O`, for which, in assay [1], the IC50 is greater than 111 µM. The inhibition result in assay [2] was “inactive”.
